Assay results reported in PMC4233149 (Clinical cancer research : an official journal of the …, 2014).

Legend:
[1] = test system: pSer473 AKT; test: PD biomarker in paired tumor biopsies; format: in vivo, human
Procedure, shortened: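 Paired tumor biopsies were taken before and on treatment (oral QW or 60mg QOD). pSer473 AKT was quantified by MSD electrochemiluminescence assay validated to Good Clinical Practice standards. Levels were expressed as percent of each patient's baseline.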

[2] = alternate days (QOD), previously established; cited from earlier work
[3] = test system: advanced solid tumors; test: Multiparametric functional MRI; format: in vivo, human; conditions: 60mg QOD, one patient with ADC response
Procedure, shortened: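 Oral dosing at 60mg QOD to fasted patients in 28-day cycles. Imaging on a 1.5T MR system used DCE-MRI, DWI, 1H-MRS and ISW-MRI. Median Ktrans, ADC, tCho/water ratio and R2* were analysed. Four scans per patient: two pre-treatment (reproducibility cohort), then cycle 1 day 7±1 and day 21±4.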

[4] = test system: pSer473 AKT; test: PD biomarker in platelet-rich plasma; format: in vivo, human; conditions: PRP
[5] = Plasma pharmacokinetics, QW schedule; format: in vivo, human
Procedure, shortened: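 Plasma was sampled after the first and last weekly oral dose of cycle 1 (90–300mg). Concentrations were analysed non-compartmentally for AUC0-168h, Cmax, C48h […], Tmax and apparent terminal t1/2. Last-day/day-1 ratios were derived for AUC, Cmax and C48h.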

[6] = Solubility; format: physicochemical; conditions: across physiological pH ranges
[7] = Permeability; format: physicochemical; conditions: across physiological pH ranges

## NC1(c2ccc(-c3nc4ccn5c(=O)[nH]nc5c4cc3-c3ccccc3)cc2)CCC1 [MK-2206]
[1]; 60mg QOD, 3 patients
  pSer473 AKT levels, % of baseline levels (range): 45.3-56.2%
[1]; 60mg QOD, 3 patients, p=0.004
  mean pSer473 AKT levels, % of baseline levels: 50.1%
[1]; 200mg QW, 5 patients
  pSer473 AKT signal, % of baseline levels (range): 37.5-60.3%
[1]; 200mg QW, 5 patients, p=0.0003
  pSer473 AKT signal, % of baseline levels: 50.0%
[2]
  maximum tolerated dose (MTD): 60 mg
[3]
  reduction in K^trans: 20%
[4]; 60mg QOD
  overall mean decrease of pSer473 AKT levels: 55.3%
  time of maximum inhibition of pSer473 AKT post-MK-2206: 6 h
[4]; 60mg QOD, 3h, 29 patients
  mean pSer473 AKT signal, % of baseline levels: 36.3%
[4]; 60mg QOD, 6h, 29 patients
  mean pSer473 AKT signal, % of baseline levels: 27.9%
[4]; 60mg QOD, 24h, 29 patients
  mean pSer473 AKT signal, % of baseline levels: 44.0%
[4]; 60mg QOD, 48h, 29 patients
  mean pSer473 AKT signal, % of baseline levels: 70.6%
[4]; 60mg QOD, 48h, one outlier removed (28 patients), p=0.0004
  mean pSer473 AKT levels, % of baseline levels: 60.1%
[4]; 150mg QW, breast cancer patient
  time of maximal suppression of pSer473 AKT and its substrate pSer9 GSK3β: 24 h
[4]; 200mg QW, 24h, n=11
  mean pSer473 AKT signal, % of baseline levels: 19.8%
[4]; 200mg QW, 48h, n=11
  mean pSer473 AKT signal, % of baseline levels: 30.6%
[4]; 200mg QW, 96h, n=11
  mean pSer473 AKT signal, % of baseline levels: 51.7%
[4]; 200mg QW, 168h, n=11
  mean pSer473 AKT signal, % of baseline levels: 97.4%
[4]; QW MTD
  duration of initial suppression of pSer473 AKT phosphorylation signal: at least 96 h
[5]; 90mg QW
  C48h Last Day / Day1 Ratio (geometric mean): 1.61
[5]; 90mg QW, Day 1
  Tmax, median (min - max): 6.0 (4.0-10.0) h
[5]; 90mg QW, Last Day of cycle 1
  Tmax, median (min - max): 4.0 (4.0-4.0) h
[5]; 90mg to 300mg QW
  dose proportionality of AUC and Cmax: increased in a dose-proportional manner
[5]; 90mg, 135mg, 200mg, 250mg and 300mg QW
  decline of plasma concentrations: declined in a mono-exponential manner
[5]; 90mg-300mg QW, cycle 1
  auto-induction of metabolizing enzymes: no auto-induction of MK-2206 metabolizing enzymes
[5]; 135mg QW
  AUC0-168h Last Day / Day1 Ratio (geometric mean): 1.91
  C48h Last Day / Day1 Ratio (geometric mean): 1.86
  Cmax Last Day / Day1 Ratio (geometric mean): 1.95
[5]; 135mg QW, Day 1
  Tmax, median (min - max): 4.0 (4.0-10.0) h
[5]; 150mg QW, Last Day of cycle 1, N=1
  Tmax: 4.0 h
[5]; 200mg QW
  AUC0-168h Last Day / Day1 Ratio (geometric mean): 1.54
  C48h Last Day / Day1 Ratio (geometric mean): 1.49
  Cmax Last Day / Day1 Ratio (geometric mean): 1.33
[5]; 200mg QW, Day 1
  Tmax, median (min - max): 6.0 (4.0-10.0) h
[5]; 200mg QW, Last Day of cycle 1
  Tmax, median (min - max): 6.0 (4.0-24.0) h
[5]; 250mg QW, Day 1
  Tmax, median (min - max): 6.0 (4.0-6.0) h
[5]; 250mg QW, Last Day of cycle 1, N=1
  Tmax: 4.0 h
[5]; 300mg QW, Day 1
  Tmax, median (min - max): 4.0 (4.0-6.0) h
[5]; QW schedule, inter-patient variability
  percent coefficient of variations (CVs) of AUC and Cmax: 12% to 71
[5]; higher at 200mg QW
  Cmax at 200mg QW compared with 60mg QOD: about 2 fold
[5]; human, plasma, oral, 90 mg
  half-life: 71.6 ± 12.2 h
[5]; human, plasma, oral, 90 mg, C48h Mean ± SD, 90mg QW, Day 1, plasma
  concentration at 48 h: 50.9 ± 38.2 nM
[5]; human, plasma, oral, 90 mg, C48h Mean ± SD, 90mg QW, Last Day of cycle 1, plasma
  concentration at 48 h: 79.3 ± 33.7 nM
[5]; human, plasma, oral, 90 mg, mean C48h, 90mg QW, multiple dose
  concentration at 48 h: 79.3 nM
[5]; human, plasma, oral, 135 mg
  Tmax: 5 h
  half-life: 88.9 ± 26.9 h
[5]; human, plasma, oral, 135 mg, C48h Mean ± SD, 135mg QW, Day 1, plasma
  concentration at 48 h: 90.3 ± 25.1 nM
[5]; human, plasma, oral, 135 mg, mean C48h, 135mg QW, multiple dose
  concentration at 48 h: 158 nM
[5]; human, plasma, oral, 150 mg
  Tmax: 4 to 10 h
  half-life: 64.4 h
[5]; human, plasma, oral, 150 mg, AUC0-168h Mean, 150mg QW, Day 1, plasma, N=2
  AUC(0-t): 20.7 µM·h
[5]; human, plasma, oral, 150 mg, C48h, 150mg QW, Last Day of cycle 1, plasma, N=1
  concentration at 48 h: 185 nM
[5]; human, plasma, oral, 150 mg, C48h Mean, 150mg QW, Day 1, plasma, N=2
  concentration at 48 h: 155 nM
[5]; human, plasma, oral, 150 mg, Cmax Mean, 150mg QW, Day 1, plasma, N=2
  Cmax: 337 nM
[5]; human, plasma, oral, 150 mg, Cmax, 150mg QW, Last Day of cycle 1, plasma, N=1
  Cmax: 346 nM
[5]; human, plasma, oral, 200 mg, C48h Mean ± SD, 200mg QW, Day 1, plasma
  concentration at 48 h: 121 ± 47.4 nM
[5]; human, plasma, oral, 200 mg, mean C48h, 200mg QW, multiple dose
  concentration at 48 h: 187 nM
[5]; human, plasma, oral, 250 mg
  half-life: 53.7 h
[5]; human, plasma, oral, 250 mg, C48h, 250mg QW, Last Day of cycle 1, plasma, N=1
  concentration at 48 h: 74.8 nM
[5]; human, plasma, oral, 250 mg, C48h Mean ± SD, 250mg QW, Day 1, plasma
  concentration at 48 h: 103 ± 19.6 nM
[5]; human, plasma, oral, 250 mg, Cmax, 250mg QW, Last Day of cycle 1, plasma, N=1
  Cmax: 169 nM
[5]; human, plasma, oral, 300 mg, C48h Mean, 300mg QW, Day 1, plasma
  concentration at 48 h: 253 nM
[5]; human, plasma, oral, 300 mg, mean Cmax after the first dose, 300mg QW cohort
  Cmax: 466 nM
[5]; human, plasma, oral, mean Cmax levels after multiple QW dose administration, 90mg to 250mg QW
  Cmax: 153 to 245 nM
[6]
  solubility: relatively low solubility
[7]
  permeability: high permeability
